Results on five compounds are retold here after ChEMBL document CHEMBL1139207, “Pyrroloacridine alkaloids from Plakortis quasiamphiaster: structures and bioactivity” (J Nat Prod, 2007).

SMILES strings stand for the structures. The source made the active and inactive calls. The calls are words filed in the database; no cut-off is given here.

The nature of data set [1]: Cytotoxicity against human H116 cells by disk diffusion assay. It is filed as cell-based. (In general: In agar diffusion tests the substance spreads into inoculated agar from a disc or well.)
Data set [2] has as its system Saccharomyces cerevisiae. In words: Inhibition of Saccharomyces cerevisiae top1delta by yeast halo assay. It is filed as functional, organism-based. An outline of the steps: (§1)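 Diploid S. cerevisiae BY4743 (top1∆ or wild type) from overnight culture seeded into YPD-H agar (YPD buffered with 25 mM HEPES, pH 7) and cooled 30 min. DMSO stocks were pin-transferred at 200 nL into the agar. Plates read by absorbance at 544 nm, growth-inhibition halo diameter measured, and top1∆ growth compared with wild type.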

Data set [3] deals with Saccharomyces cerevisiae. In words: Inhibition of wild type Saccharomyces cerevisiae by yeast halo assay. It is filed as functional, organism-based. A digest of the protocol:
as §1

The nature of data set [4]: Cytotoxicity against human H116 cells by clonogenic assay after 2 hrs. It is filed as cell-based. Conditions: h116, 2 h. A digest of the protocol:
(§2)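 Clonogenic survival of human colon H-116 cells over a range of concentrations, exposed for 2, 24 or 168 h (168 h being continuous over the 7-day incubation). Value reported as the concentration giving 10% surviving fraction (S10), read from the concentration-response curve.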

Data set [5] can be described thus: Cytotoxicity against human H116 cells by clonogenic assay after 168 hrs. It is filed as cell-based. The conditions noted are these: h116, 168 h. A digest of the protocol: as §2
The nature of data set [6]: Cytotoxicity against human H116 cells by clonogenic assay after 24 hrs. It is filed as cell-based. The conditions noted are these: h116, 24 h. A digest of the protocol:
as §2

The test system of data set [7] is Saccharomyces cerevisiae. The experiment in a line: Inhibition of Saccharomyces cerevisiae top1delta in liquid culture. It counts as functional. A digest of the protocol: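 Diploid S. cerevisiae BY4743 top1∆ and wild type grown in 100 µL liquid cultures with six 2-fold dilutions of compound alongside DMSO controls. Absorbance at 544 nm read every 30 min. Doubling time computed at each concentration and compared with the DMSO doubling time; LC50 derived.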

Data set [8] is described as follows: Induction of Top2-mediated catenation of DNA. It is filed as functional.

Take `CCC/C=C/CCCCCCCCCCCC[C@]1(C)OC(=O)[C@@H](CO)[C@@H]1O` [AMPHIASTERIN B2]: in data set [1], the Activity result is on record as “Not Active”. Besides, the result in data set [2] and in data set [3] was inactive.
As to `CNc1c2c(c3nc4ccccc4c4c3c1N=C4)NCCC2=O` [PLAKINIDINE A], the Activity was 20 µg/mL in data set [4], “Active” in data set [1], 150 ng/mL in data set [5] and 1.5 µg/mL in data set [6]. Moreover, the result in data set [2] and in data set [3] was inactive.
The LC50 is the concentration lethal to half of the exposed cells or organisms. High values mean lower toxicity, low ones greater toxicity. Regarding `O=C1CCNC2=C1C(=O)c1[nH]cc3c1c2nc1ccccc13` [PLAKINIDINE E], in data set [7], the LC50 was 33 µM. Besides, the Activity entry was “Not Active” in data set [1], “Toxic” in data set [2] and “Non-toxic” in data set [3].
On to `Cn1ccc2c(c1=O)C(=O)c1nccc3c1c-2nc1ccccc13`, for which the result in data set [8] was Active.
For `CCC/C=C/CCCCCCCCCC[C@]1(C)OC(=O)[C@@H](CO)[C@@H]1O` [AMPHIASTERIN B1], the Activity entry in data set [1] was “Not Active”. The outcome in data set [2] and in data set [3] was inactive.
